Screening data as filed in PubChem BioAssay.
Lipid droplet: modulators of hepatic lipid droplet formation. AML12 mouse hepatocytes, oleate lipid droplets, BODIPY imaging. inhibition, % at 6.5 µM. hit rate 0.4% among 240,000;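 active = lipid droplet intensity inhibited by at least 50%, with more than 500 cells counted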
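Test system: AML12 mouse liver cells; schedule: overnight exposure; technique: high-content imaging of BODIPY-stained droplets and DAPI nuclei; read-out: % inhibition of corrected integrated BODIPY droplet signal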
UPR CHOP act: activators of apoptotic arm of unfolded protein response (CHOP); hit rate 0.34% among 330,000; activation, % at 10 µM; CHO-CHOP luciferase reporter, UPR activation, luminescence; percent of tunicamycin response over DMSO baseline;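 active = at 10 µM dose, activation of 40% or more, normalized to positive control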;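 also: 100% = tunicamycin at 10 µg/mL and 0% = DMSO alone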
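System: CHO CHOP reporter cells. Amount: 500 cells per well. Buffer or medium: F12 medium, 10% FBS. Compound dosing: one dose, 10 µM in 0.5% DMSO. Incubation: 6 h compound exposure at 37 °C after overnight seeding. Technique: Steady-Glo luciferase luminescence. Benchmarks: tunicamycin and DMSO controls.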
XBP1 UPR activ: activators of adaptive arm of unfolded protein response (XBP1); hit rate 0.33% among 330,000; CHO-XBP1 luciferase reporter, IRE1-XBP1 UPR activation, luminescence; percent of tunicamycin response, DMSO as zero; activation, % at 20 µM; AID 463104;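 active = versus positive control, 20 µM dose yields 30% or more activation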;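 also: 100% = tunicamycin at 10 µg/mL and 0% = DMSO only wells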
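Material – CHO cell line with stable XBP1 luciferase reporter · Buffer or medium – F12 plus 10% FBS · Compound – single point, 20 µM final compound, 1% DMSO · Schedule – 16-18 h cell attachment at 37 °C, then 6 h compound exposure · Signal – Steady-Glo luminescence read · Benchmarks – high control tunicamycin 10 µg/mL final, low control DMSO vehicle only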
CHOP inh: inhibitors of CHOP induction in ER stress response. CHO-K1 CHOP-promoter luciferase, tunicamycin-induced, 15-18 h. inhibition, % at 10 µM. hit rate 3.8% among 220,000;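 active = compounds that reduced the stress-induced luciferase reporter signal by more than about 70% of percent inhibition, limit read from the data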;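 also: 0% = tunicamycin plus vehicle and 100% = wells without tunicamycin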
ANO1 activ: activators or potentiators of mouse TMEM16A chloride channel | hit rate 0.3% among 340,000 | HEK293 TMEM16A/YFP-H148Q/I152L, iodide quench fluorescence; hits give low values | B-score at 10 µM | Q8BHY3;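 active = fluorescence-ratio B-score plate-corrected deviation score at least 3 library SD below zero, with starting fluorescence score within 5 deviations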;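 also: channel opened by trigger with iodide after compound preincubation; score built on the fluorescence ratio of max minus min over baseline; more negative score means more quench and so TMEM16A activation or potentiation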
ANO1 block: inhibitors of mouse TMEM16A calcium-activated chloride channel; AID 588511; normalized B-score (activity score, 25-100; higher = stronger inhibition) at 10 µM; Q8BHY3; hit rate 1.2% among 310,000; HEK293 TMEM16A/YFP iodide influx fluorescence, ionomycin;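 active = ratio plate-corrected score three or more library SD toward inhibition, starting fluorescence score within five deviations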;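 also: score derived from kinetic fluorescence span divided by baseline fluorescence per well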
TMEM16A reconf: TMEM16A (mouse) chloride channel inhibition, re-confirmation | shares compounds with ANO1 block | HEK293 TMEM16A/YFP-H148Q, iodide quench fluorescence; ionomycin added to raise cell calcium | inhibition, % at 10 µM | hit rate 39% among 2,300 | AID 652189;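 active = mean duplicate percent inhibition, scaled so buffer wells are 0 and the reference blocker 100, over three buffer SD above buffer mean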
TMEM16A Ca cntr: calcium mobilization counter-screen hit for TMEM16A inhibitor series; shares compounds with ANO1 block; TMEM16A/YFP HEK293, Fluo4 calcium mobilization; calcium response (% of ionomycin), % at 10 µM; hit rate 2% among 2,300;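 active = duplicate-averaged calcium signal over 20% of the ionomycin maximum, relative to buffer baseline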;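 also: each well's signal is peak minus trough fluorescence divided by its pre-addition baseline; 0% = buffer wells and 100% = ionomycin wells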
YFP-HEK293 quench: acts in parental YFP-HEK293 cells lacking TMEM16A, counter-screen | YFP ratio F(max-min)/F0 at 10 µM | AID 652233 | 2,300 tested, under 10 active | iodide YFP quench, ionomycin | shares compounds with ANO1 block;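 active = yellow fluorescent protein signal ratio exceeding the buffer control mean by over 5 SD of those controls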;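 also: ratio is mean of duplicate wells from kinetic YFP trace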
ClC-1 rat inh: blocks the rat ClC-1 voltage-dependent chloride channel; shares compounds with ANO1 block; CHO ClC-1-YFP, iodide influx fluorescence quench; iodide control reads 0, buffer control 100; ratio percent, % at 10 µM; 2,300 tested, under 10 active;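 active = duplicate-mean ratio percent above the mean of iodide-only control wells, which defines zero, plus 5 of their SD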;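 also: higher percent means stronger block of ClC-1 iodide influx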
Target sequence (P35524 whole entry, looked up): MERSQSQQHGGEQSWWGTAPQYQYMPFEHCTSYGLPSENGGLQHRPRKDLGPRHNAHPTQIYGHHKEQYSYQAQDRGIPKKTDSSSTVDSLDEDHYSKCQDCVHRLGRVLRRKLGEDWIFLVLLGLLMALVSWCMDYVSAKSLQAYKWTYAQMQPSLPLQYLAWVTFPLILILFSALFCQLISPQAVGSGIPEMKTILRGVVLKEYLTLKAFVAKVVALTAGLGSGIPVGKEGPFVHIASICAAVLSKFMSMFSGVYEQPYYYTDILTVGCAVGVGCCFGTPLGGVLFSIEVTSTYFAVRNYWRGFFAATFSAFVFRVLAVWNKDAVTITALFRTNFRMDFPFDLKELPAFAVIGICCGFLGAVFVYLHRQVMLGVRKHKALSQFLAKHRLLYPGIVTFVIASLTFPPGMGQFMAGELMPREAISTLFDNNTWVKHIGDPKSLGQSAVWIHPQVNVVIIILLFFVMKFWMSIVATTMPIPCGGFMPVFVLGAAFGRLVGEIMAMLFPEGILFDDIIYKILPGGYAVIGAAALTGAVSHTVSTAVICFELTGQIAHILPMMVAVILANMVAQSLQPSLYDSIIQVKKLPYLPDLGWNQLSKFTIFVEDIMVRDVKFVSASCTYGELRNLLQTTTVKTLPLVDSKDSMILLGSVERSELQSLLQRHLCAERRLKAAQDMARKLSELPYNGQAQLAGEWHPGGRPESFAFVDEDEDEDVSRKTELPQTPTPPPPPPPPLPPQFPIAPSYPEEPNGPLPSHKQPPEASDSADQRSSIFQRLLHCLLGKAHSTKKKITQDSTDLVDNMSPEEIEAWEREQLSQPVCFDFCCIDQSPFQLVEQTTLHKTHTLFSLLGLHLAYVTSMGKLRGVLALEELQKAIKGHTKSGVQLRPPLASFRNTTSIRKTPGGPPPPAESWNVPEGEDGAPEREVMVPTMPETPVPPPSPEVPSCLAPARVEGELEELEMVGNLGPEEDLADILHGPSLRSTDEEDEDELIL
* hit, by the source's call; i = inactive; . = no result shown; ! = a repeat was not active. Rows were chosen to be rich in hits. Some 4.2% of all compounds tested hit in one or more screens of this group.

SMILES	Lipid droplet	UPR CHOP act	XBP1 UPR activ	CHOP inh	ANO1 activ	ANO1 block	TMEM16A reconf	TMEM16A Ca cntr	YFP-HEK293 quench	ClC-1 rat inh
O=Nc1c(O)n(Cc2ccc(Cl)cc2)c2ccccc12	.	0	0	16	i	i	.	.	.	.
COc1ccc(Cl)cc1NC(=O)c1sc2nc(C)nc(N3CCOCC3)c2c1C	13	1	1	.	i	i	.	.	.	.
CCN(CC)CCCNC(=S)N1CCN(c2nc(-c3ccccc3)cs2)CC1	4	0	-4	.	i	i	.	.	.	.
O=C(CSc1ncnc2ccccc12)c1ccc2c(c1)OCCO2	8	5	2	40	i	25*	39%*	i	-0.91	-19
Cc1c(O)cccc1C(=O)N[C@@H](CSc1ccccc1)[C@H](O)CN1C[C@H]2CCCC[C@H]2C[C@H]1C(=O)NC(C)(C)C	-9	14	4	.	i	100*!	41%*	i	-1	-2
COC(=O)c1ccc(C2/C(=C(\O)c3ccc(OC)c(C)c3)C(=O)C(=O)N2c2cc(C)on2)cc1 (stereo not given)	.	-1	0	11	i	i	.	.	.	.
S=c1nc(-c2ccc(Br)cc2)oc2c1CCCC2	-14	4	0	-73	i	i	.	.	.	.
CCN(CC)c1ccc(Nc2nc(N3CCOCC3)c3ccccc3n2)cc1	-37	6	2	74*	i	100*	i	i	-1.2	-18
COc1ccc(C2(CNC(=O)c3cccc([N+](=O)[O-])c3)CCOCC2)cc1	-11	29	1	2	i	i	.	.	.	.
CCCCCOc1ccc(/C=c2\sc3nc(=O)c(-c4ccccc4)nn3c2=O)cc1OC	-12	1	-3	43	i	i	.	.	.	.
CCOC(=O)c1cc(CC)sc1NC(=O)COC	6	0	1	44	i	i	.	.	.	.
CC(C)(C)NS(=O)(=O)c1cc(C(=O)Nc2sccc2C#N)ccc1Cl	44	-1	-4	9	i	i	i	i	-1	-14
CN(C)c1ccc(N=Nc2ccccc2C(=O)OCC(=O)NCC2CCCCC2)cc1	9	5	11	36	i	100*	i	i	-0.86	-12
N#Cc1c(NCc2ccccc2)ccnc1NCc1cccnc1	-17	-1	0	.	i	100*	18%*	i	-0.8	-10
COc1cccc(CN(C)C(=O)c2ccc(N3CCCC3)c([N+](=O)[O-])c2)c1	30	0	-3	.	i	i	.	.	.	.
CCC(C)Oc1nc(C)cc(C)c1S(=O)(=O)c1ccccc1C (stereo not given)	.	-2	-4	35	i	100*	i	i	-0.62	-13
COc1ccc(NS(=O)(=O)c2cc(NC(=O)C(CC(C)C)NC(N)=O)ccc2N2CCOCC2)cc1 (stereo not given)	.	.	.	.	i	.	.	.	.	.
Cc1cc(C)c(C#N)c(SCc2ccccc2C)n1	-9	1	-2	69	i	25*	i	i	-1	-17
CCOC(=O)c1ccccc1N/C=C/C(=O)c1ccccc1	.	0	-4	.	i	100*	i	i	-1.1	-11
COC(=O)c1cc(NC(=O)C(C)c2ccc(CC(C)C)cc2)ccc1O (stereo not given)	-8	-1	-2	54	i	25*	22%*	i	-0.94	-9
Cc1ccc(S(=O)(=O)c2nnn3c2nc(NC2CCN(Cc4ccccc4)CC2)c2ccccc23)cc1C	-6	3	0	.	i	i	.	.	.	.
CCc1ccc(C(C(=O)NCc2ccc(OC)cc2)N(CCOC)C(=O)Cc2cccs2)cc1 (stereo not given)	.	0	-2	6	i	i	.	.	.	.
O=C(CCN1C(=O)/C(=C/c2ccccc2Cl)SC1=S)Nc1ccccn1	12	1	0	.	i	i	.	.	.	.
O=C(COc1c(Cl)cccc1Cl)Nc1ccccc1N1CCCC1	15	2	-5	.	i	25*	i	i	-1.3	-16
S=C(Nc1ccc(N2CCOCC2)cc1)Nc1ccc2nc(-c3ccco3)c(-c3ccco3)nc2c1	18	-3	-2	19	i	i	i	i	-1.1	-38
SMILES	Lipid droplet	UPR CHOP act	XBP1 UPR activ	CHOP inh	ANO1 activ	ANO1 block	TMEM16A reconf	TMEM16A Ca cntr	YFP-HEK293 quench	ClC-1 rat inh
Cc1nn(-c2ccccc2)nc1C(=O)Nc1nnc(C(F)(F)F)s1	2	5	0	19	i	100*	28%*	i	-0.73	-9
S=C(NCC1CCCO1)NC1CCCCC1 (stereo not given)	-19	-2	1	-1	i	i	.	.	.	.
CC1CCCCN1CC(=O)Nc1ccc2c(c1)OCO2 (stereo not given)	.	1	0	.	i	.	.	.	.	.
Cc1cc(C)nc(NCC(O)CNc2ccccc2Cl)n1 (stereo not given)	-17	0	-2	13	i	25*	36%*	i	-1.2	-14
CSc1ccccc1C(=O)NCC1CCCO1 (stereo not given)	-1	0	-2	21	i	100*	i	i	-0.99	-12
CCOC(=O)c1cnc(-n2nc(C)cc2C)nc1N(C)C	.	0	-3	-39	i	i	.	.	.	.
COc1ccc(F)cc1S(=O)(=O)N1CC(C)CC(C)C1 (stereo not given)	-7	-1	-3	6	i	i	.	.	.	.
C/C(=N\NC(=O)c1c(Br)c(C)nn1C)c1ccc(NC(=O)c2ccoc2C)cc1	4	2	2	20	i	i	.	.	.	.
COc1ccc(/C=C2\CC/C(=C\c3ccc(OC)c(OC)c3)C2=O)cc1OC	26	3	0	31	i	i	.	.	.	.
Cc1ccc(CSc2nnc(-c3ccc4c(c3)OCO4)o2)cc1	8	1	2	28	i	i	.	.	.	.
Cc1ccc(C(C)C)cc1OCC(=O)Nc1ccc(N2CCCCC2)cc1	.	0	0	.	i	25*	i	i	-0.69	0
Clc1ccc(CCNc2ncnc3nc[nH]c23)cc1	4	2	0	.	i	100*	36%*	i	-1.2	-12
